pEC50: −log10 of the molar value. Calls of active or inactive are those of the source. The calls are words filed in the database; no cut-off is given here.
How the values were obtained:
Aorta [1] = assay: Nitric oxide radical scavenging activity in rat thoracic aorta assessed as inhibition of acteylcholine-induced vasorelaxation at 100 umol; assay type: functional, tissue-based
PC-12 [2] = assay: Hydroxyl radical scavenging activity in rat PC12 cells; assay type: functional, cell-based
Procedure, shortened: (§1)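 PC12 rat pheochromocytoma cells exposed to NO, H2O2 or ·OH. Test compound given either as pre-incubation before radical exposure or as incubation after exposure. Cell survival read by MTT reduction, used as the index of radical scavenging.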

PC-12 [3] = assay: Hydrogen peroxide radical scavenging activity in rat PC12 cells; assay type: functional, cell-based; procedure, shortened: as §1
PC-12 [4] = assay: Suppression of free radical-induced decrease in viability of rat PC12 cells; assay type: functional, cell-based; procedure, shortened: as §1
Aorta [5] = assay: Nitric oxide radical scavenging activity in rat thoracic aorta assessed as inhibition of acteylcholine-induced vasorelaxation at 10 umol; assay type: functional, tissue-based
Aorta [6] = assay: Nitric oxide radical scavenging activity in rat thoracic aorta assessed as inhibition of acteylcholine-induced vasorelaxation at 1 umol; assay type: functional, tissue-based
PC-12 [7] = assay: Nitric oxide radical scavenging activity in rat PC12 cells; assay type: functional, cell-based; procedure, shortened: as §1
Rattus norvegicus [8] = assay: Protection against hepatic ischemia-reperfusion-induced injury assessed as effect on alanine aminotransferase level in Wistar rat liver at 30 mg/kg; assay type: functional
Procedure, shortened: (§2)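 Male Wistar rats, liver ischemia 30 min then reperfusion 2 h under sodium pentobarbital anesthesia (80 mg/kg). Drug 30 mg/kg given 10 min before reperfusion and again 1 h into reperfusion; sham and I/R controls received saline. n = 8 per group (sham n = 4). Serum ALT and AST measured as liver function; blood frozen at -70 °C until analysis.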

Rattus norvegicus [9] = assay: Protection against hepatic ischemia-reperfusion-induced injury assessed as effect on malondialdehyde level in Wistar rat liver at 30 mg/kg; assay type: functional
Procedure, shortened: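 Male Wistar rats given liver ischemia 30 min and reperfusion 2 h under pentobarbital anesthesia. Drug 30 mg/kg dosed 10 min before reperfusion and 1 h after it began; controls got saline. Liver frozen at -70 °C. MDA in liver mitochondria measured spectrophotometrically as thiobarbituric acid reactive substances (Buege and Aust method).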

Rattus norvegicus [10] = assay: Protection against hepatic ischemia-reperfusion-induced injury assessed as effect on aspartate aminotransferase level in Wistar rat liver at 30 mg/kg; assay type: functional; procedure, shortened: as §2

| SMILES | inhibition (Aorta [1]) [%] | pEC50 (PC-12 [2]) | pEC50 (PC-12 [3]) | Activity (PC-12 [4]) | inhibition (Aorta [5]) [%] | inhibition (Aorta [6]) [%] | pEC50 (PC-12 [7]) | Activity (Rattus norvegicus [8]) [U/L] | Activity (Rattus norvegicus [9]) [nmol/mg] | Activity (Rattus norvegicus [10]) [U/L] |
| --- | --- | --- | --- | --- | --- | --- | --- | --- | --- | --- |
| CC1(C)N([O])C(c2ccc(OCC(=O)N[C@@H](CCCCN)C(=O)O)cc2)=[N+]([O-])C1(C)C | 85 | 4.03 | 4.57 | Active | 60.7 | 24.8 | 4.07 | – | – | – |
| N=C(N)NCCC[C@H](N)C(=O)O [ARGININE] | – | – | – | – | – | – | – | 493 | 3.82 | 789 |
| CC1(C)N([O])C(c2ccc(OCC(=O)N[C@@H](CCCNC(=N)N)C(=O)O)cc2)=[N+]([O-])C1(C)C | 98.9 | 4.00 | 4.31 | Active | 74 | 28.7 | 4.03 | 173 | 2.76 | 510 |
